Data taken from ChEMBL document CHEMBL5316281, “Trojan Horse Siderophore Conjugates Induce Pseudomonas aeruginosa Suicide and Qualify the TonB Protein as a Novel Antibiotic Target” (2023).
Calls of active or inactive are those of the source. No cut-off for these calls is given here. Where a SMILES comes first, the peptide text is derived from it. The star is where a group is joined. X1 = O=C(COCC(=O)*)NCCOCCOCCOCCOCCOCCOCCOCCOCCn1cc(CCCC(=O)Nc2c(CNC(=O)c3cccc(O)c3O)cc(CNC(=O)c3cccc(O)c3O)cc2CNC(=O)c2cccc(O)c2O)nn1

Key:
[1] = test system: Pseudomonas aeruginosa; test: Antimicrobial activity against Pseudomonas aeruginosa PAO1 assessed as fold increase in pfeA transcription level at 10 uM incubated for 8 hrs in presence of iron-depleted CAA medium by qRT-PCR analysis; type: functional
Outline: (§1)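 Cells grown in CAA medium for 8 h at 30 °C with vigorous shaking, with or without 10 μM compound; 2.5 x 10⁸ cells stabilized in two volumes RNAprotect; RNA processed per earlier protocol; RT-qPCR with primer efficiencies from serially diluted genomic DNA; double ΔCT analysis.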

[2] = test system: Pseudomonas aeruginosa; test: Antimicrobial activity against Pseudomonas aeruginosa PAO1 assessed as inhibition of bacterial growth in presence of iron-depleted CAA medium; type: functional, organism-based
[3] = test system: Pseudomonas aeruginosa; test: Antimicrobial activity against Pseudomonas aeruginosa harboring deltapvdF-deltapchA mutant assessed as inhibition of bacterial growth by measuring minimal inhibitory concentration incubated for 24 hrs in presence of iron-depleted CAA medium; type: functional
[4] = test system: Pseudomonas aeruginosa; test: Antimicrobial activity against Pseudomonas aeruginosa harboring deltapvdF-deltapchA mutant with PfeA deletion assessed as reduction of bacterial growth at 10 uM by growth kinetic assay; type: functional, organism-based
Outline: (§2)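 Overnight LB culture washed, regrown in CAA at 30 °C, washed, resuspended in CAA at OD600 0.02; fresh sterile-filtered aqueous compound added to 10 µM final; OD600 read in plate reader for 48 h at 30 °C with regular agitation.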

[5] = test system: Pseudomonas aeruginosa; test: Antimicrobial activity against Pseudomonas aeruginosa harboring deltapvdF-deltapchA mutant with PirA deletion assessed as reduction of bacterial growth at 10 uM by growth kinetic assay; type: functional, organism-based; outline: as §2
[6] = test system: Pseudomonas aeruginosa; test: Antimicrobial activity against Pseudomonas aeruginosa harboring deltapvdF-deltapchA mutant assessed as decrease in fptA transcription level at 10 uM incubated for 8 hrs in presence of iron-depleted CAA medium by qRT-PCR analysis; type: functional, organism-based; outline: as §1
[7] = test system: Pseudomonas aeruginosa; test: Antimicrobial activity against Pseudomonas aeruginosa harboring deltapvdF-deltapchA mutant assessed as effect on pirA transcription level at 10 uM incubated for 8 hrs in presence of iron-depleted CAA medium by qRT-PCR analysis; type: functional, organism-based; outline: as §1
[8] = test system: Pseudomonas aeruginosa; test: Antimicrobial activity against Pseudomonas aeruginosa harboring deltapvdF-deltapchA mutant assessed as inhibition of bacterial growth by measuring minimal inhibitory concentration incubated for 48 hrs in presence of iron-depleted CAA medium; type: functional
[9] = test system: Pseudomonas aeruginosa; test: Antimicrobial activity against Pseudomonas aeruginosa harboring deltapvdF-deltapchA mutant assessed as increase in pfeA transcription level at 10 uM incubated for 8 hrs in presence of iron-depleted CAA medium by qRT-PCR analysis; type: functional, organism-based; outline: as §1
[10] = test system: Pseudomonas aeruginosa; test: Antimicrobial activity against Pseudomonas aeruginosa harboring deltapvdF-deltapchA mutant with PirA-PfeA dual deletion assessed as reduction of bacterial growth at 10 uM by growth kinetic assay; type: functional, organism-based; outline: as §2

| Molecule | fold change (FC) [1] | Activity [2] | MIC [3] [µM] | Activity [4] | Activity [5] | Activity [6] | Activity [7] | MIC [8] [µM] | Activity [9] | Activity [10] |
| --- | --- | --- | --- | --- | --- | --- | --- | --- | --- | --- |
| C#CCNC(=O)CN1CCN(CC(=O)NCCNC(=O)c2cccc(O)c2O)CCN(CC(=O)NCCNC(=O)c2cccc(O)c2O)CCN(CC(=O)NCCNC(=O)c2cccc(O)c2O)CC1 | 2 | inactive | 64 | inactive | Active | Active | inactive | 64 |  |  |
| CC[C@H](C)[C@H](NC(=O)[C@H](CCSC)NC(=O)[C@@H](NC(=O)[C@H](C)NC(=O)CNC(=O)[C@H](CC(C)C)NC(=O)[C@H](CC(=O)O)NC(=O)[C@@H](NC(=O)[C@H](CO)NC(=O)[C@H](CO)NC(=O)[C@@H](N)CC(=O)O)C(C)C)[C@@H](C)O)C(=O)N[C@H](C(=O)N[C@@H](CO)C(=O)N[C@@H](CC(N)=O)C(=O)N[C@@H](CCC(N)=O)C(=O)N[C@@H](CC(C)C)C(=O)NCC(=O)N[C@H](C(=O)N[C@H](C(=O)N[C@@H](CCCCNC(=O)COCC(=O)NCCOCCOCCOCCOCCOCCOCCOCCOCCn1cc(CCCC(=O)Nc2c(CNC(=O)c3cccc(O)c3O)cc(CNC(=O)c3cccc(O)c3O)cc2CNC(=O)c2cccc(O)c2O)nn1)C(N)=O)[C@@H](C)CC)[C@@H](C)O)[C@@H](C)O (H-DSSVDLGATMITSNQLGTIK(X1)-NH2) |  | inactive | > 64 | Active | inactive | Active | inactive | > 64 | Active | Active |
| CC[C@H](C)[C@H](NC(=O)[C@H](CC(C)C)NC(=O)[C@@H](N)CO)C(=O)N[C@@H](CCCNC(=N)N)C(=O)N[C@H](C(=O)N[C@@H](CO)C(=O)N[C@@H](CCC(N)=O)C(=O)N[C@@H](CC(=O)O)C(=O)N[C@@H](CC(=O)O)C(=O)N[C@@H](CC(C)C)C(=O)N[C@H](C(=O)N[C@@H](CCC(N)=O)C(=O)N[C@@H](CCSC)C(=O)N[C@@H](CO)C(=O)N1CCC[C@H]1C(=O)N[C@@H](CO)C(=O)N[C@H](C(=O)N[C@H](C(=O)N[C@@H](CO)C(=O)N[C@@H](C)C(=O)N[C@@H](C)C(=O)N[C@@H](CCCNC(=N)N)C(=O)N1CCC[C@H]1C(=O)N[C@@H](CCCCNC(=O)COCC(=O)NCCOCCOCCOCCOCCOCCOCCOCCOCCn1cc(CCCC(=O)Nc2c(CNC(=O)c3cccc(O)c3O)cc(CNC(=O)c3cccc(O)c3O)cc2CNC(=O)c2cccc(O)c2O)nn1)C(N)=O)[C@@H](C)CC)C(C)C)C(C)C)C(C)C (H-SLIRVSQDDLVQMSPSVISAARPK(X1)-NH2) |  | inactive | > 64 | Active | inactive |  |  | > 64 |  | Active |
| CC[C@H](C)[C@H](NC(=O)[C@H](CCSC)NC(=O)[C@@H](NC(=O)[C@H](C)NC(=O)CNC(=O)[C@H](CC(C)C)NC(=O)[C@H](CC(=O)O)NC(=O)[C@@H](NC(=O)[C@H](CO)NC(=O)[C@H](CO)NC(=O)[C@H](CC(=O)O)NC(=O)COCC(=O)NCCOCCOCCOCCOCCOCCOCCOCCOCCn1cc(CCCC(=O)Nc2c(CNC(=O)c3cccc(O)c3O)cc(CNC(=O)c3cccc(O)c3O)cc2CNC(=O)c2cccc(O)c2O)nn1)C(C)C)[C@@H](C)O)C(=O)N[C@H](C(=O)N[C@@H](CO)C(=O)N[C@@H](CC(N)=O)C(=O)N[C@@H](CCC(N)=O)C(=O)N[C@@H](CC(C)C)C(=O)NCC(=O)N[C@H](C(=O)N[C@H](C(=O)N[C@@H](CCCCN)C(N)=O)[C@@H](C)CC)[C@@H](C)O)[C@@H](C)O (X1-DSSVDLGATMITSNQLGTIK-NH2) |  | inactive | > 64 | Active | inactive | Active | inactive | > 64 | Active | Active |
| CC[C@H](C)[C@H](NC(=O)[C@H](CC(C)C)NC(=O)[C@H](CO)NC(=O)COCC(=O)NCCOCCOCCOCCOCCOCCOCCOCCOCCn1cc(CCCC(=O)Nc2c(CNC(=O)c3cccc(O)c3O)cc(CNC(=O)c3cccc(O)c3O)cc2CNC(=O)c2cccc(O)c2O)nn1)C(=O)N[C@@H](CCCNC(=N)N)C(=O)N[C@H](C(=O)N[C@@H](CO)C(=O)N[C@@H](CCC(N)=O)C(=O)N[C@@H](CC(=O)O)C(=O)N[C@@H](CC(=O)O)C(=O)N[C@@H](CC(C)C)C(=O)N[C@H](C(=O)N[C@@H](CCC(N)=O)C(=O)N[C@@H](CCSC)C(=O)N[C@@H](CO)C(=O)N1CCC[C@H]1C(=O)N[C@@H](CO)C(=O)N[C@H](C(=O)N[C@H](C(=O)N[C@@H](CO)C(=O)N[C@@H](C)C(=O)N[C@@H](C)C(=O)N[C@@H](CCCNC(=N)N)C(=O)N1CCC[C@H]1C(=O)N[C@@H](CCCCN)C(N)=O)[C@@H](C)CC)C(C)C)C(C)C)C(C)C (X1-SLIRVSQDDLVQMSPSVISAARPK-NH2) |  | inactive | > 64 | Active | inactive |  |  | > 64 |  | Active |
| CC[C@H](C)[C@H](NC(=O)[C@@H](NC(=O)COCC(=O)NCCOCCOCCOCCOCCOCCOCCOCCOCCn1cc(CCCC(=O)Nc2c(CNC(=O)c3cccc(O)c3O)cc(CNC(=O)c3cccc(O)c3O)cc2CNC(=O)c2cccc(O)c2O)nn1)C(C)C)C(=O)N[C@@H](CCC(=O)O)C(=O)N[C@@H](CC(C)C)C(=O)NCC(=O)N[C@@H](CCC(=O)O)C(=O)N[C@@H](CCC(N)=O)C(=O)N[C@H](C(=O)N[C@H](C(=O)N[C@H](C(=O)N[C@@H](C)C(=O)N[C@H](C(=O)N[C@@H](C)C(=O)N[C@@H](CCC(N)=O)C(=O)N[C@@H](CCC(=O)O)C(=O)N[C@@H](CCC(=O)O)C(=O)N[C@H](C(=O)N[C@@H](CCCCN)C(=O)N[C@@H](CCC(N)=O)C(=O)N[C@@H](CCCCN)C(N)=O)[C@@H](C)O)[C@@H](C)O)C(C)C)C(C)C)[C@@H](C)O (X1-VIELGEQTVVATAQEETKQK-NH2) |  | inactive | > 64 | Active | inactive |  |  | > 64 |  | Active |
| H-DSSVDLGATMITSNQLGTIK-NH2 |  | inactive |  | inactive | inactive | Active | inactive |  | inactive | inactive |
| H-SLIRVSQDDLVQMSPSVISAARPK-NH2 |  | inactive |  | inactive | inactive | Active | inactive |  | inactive | inactive |
| H-VIELGEQTVVATAQEETKQK-NH2 |  | inactive |  | inactive | inactive | Active | inactive |  | inactive | inactive |
